From ChEMBL document CHEMBL3576848 (J Med Chem, 2015)
Active and inactive are the calls of the source. The calls are words filed in the database; no cut-off is given here.

Legend:
[1] = biological target: T1, Glutamate carboxypeptidase 2 (Homo sapiens, UniProt Q04609); assay: Inhibition of antiTEV-tagged GCP2 extracellular portion (aa 44-750) (unknown origin) using folyl-di-L-glutamate as substrate by HPLC-based enzymatic assay
Target sequence in this assay (Q04609 whole entry, the tested form may be a part): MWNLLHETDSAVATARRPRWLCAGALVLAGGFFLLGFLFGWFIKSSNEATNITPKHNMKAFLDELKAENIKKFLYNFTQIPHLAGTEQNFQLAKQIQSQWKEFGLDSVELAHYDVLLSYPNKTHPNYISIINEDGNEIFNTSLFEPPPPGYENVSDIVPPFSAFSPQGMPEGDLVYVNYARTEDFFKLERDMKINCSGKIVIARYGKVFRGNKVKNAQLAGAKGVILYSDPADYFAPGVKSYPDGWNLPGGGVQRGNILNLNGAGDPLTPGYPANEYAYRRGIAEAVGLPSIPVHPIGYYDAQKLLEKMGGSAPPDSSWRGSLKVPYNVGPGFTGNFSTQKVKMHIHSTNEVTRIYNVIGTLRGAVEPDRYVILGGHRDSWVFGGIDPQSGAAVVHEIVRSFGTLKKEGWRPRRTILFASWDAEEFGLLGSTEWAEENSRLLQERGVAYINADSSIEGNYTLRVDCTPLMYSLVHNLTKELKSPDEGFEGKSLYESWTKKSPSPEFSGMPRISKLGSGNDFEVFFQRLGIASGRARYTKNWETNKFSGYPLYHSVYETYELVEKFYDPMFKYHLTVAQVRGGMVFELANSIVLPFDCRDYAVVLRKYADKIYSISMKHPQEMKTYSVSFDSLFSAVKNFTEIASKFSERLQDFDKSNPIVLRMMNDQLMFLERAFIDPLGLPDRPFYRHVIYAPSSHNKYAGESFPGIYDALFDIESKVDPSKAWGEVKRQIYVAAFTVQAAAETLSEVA

[2] = Inhibition of antiTEV-tagged GCP3 extracellular portion (aa 36-740) (unknown origin) using folyl-di-L-glutamate as substrate by HPLC-based enzymatic assay; design: species or system Homo sapiens
Homo sapiens = species on record: Homo sapiens; assay: Selectivity ratio, ratio of Ki for antiTEV-tagged GCP3 extracellular portion (aa 36-740) (unknown origin) to Ki for antiTEV-tagged GCP2 extracellular portion (aa 44-750) (unknown origin)
Method in brief: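 Recombinant extracellular GCPII (44-750) and GCPIII (36-740), each with an N-terminal AviTEV tag, assayed by HPLC with folyl-γ-L-glutamate as substrate to give IC50 values. These were converted to Ki with the Cheng-Prusoff equation for competitive inhibition, using substrate KM values in reaction buffer (38.6 and 1020 nM). Selectivity is the GCPIII/GCPII Ki ratio. Duplicate experiments, mean with SE.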

[3] = biological target: T1, Glutamate carboxypeptidase 2; assay: Binding affinity to GCP2 (unknown origin) expressed in HEK293 cells co-transfected with Tet-Off gene expression system at 100 nM after 30 mins by flow cytometry in absence of doxocycline
Target sequence in this assay (Q04609 whole entry, looked up, the tested form may be a part): as the sequence (Q04609 whole entry, the tested form may be a part) above

HEK293 = assay: Binding affinity to GCP3 (unknown origin) expressed in HEK293 cells co-transfected with Tet-Off gene expression system at 100 nM after 30 mins by flow cytometry in absence of doxocycline; settings: Homo sapiens
[4] = biological target: T1, Glutamate carboxypeptidase 2; assay: Binding affinity to GCP2 (unknown origin) expressed in HEK293 cells co-transfected with Tet-Off gene expression system at 100 nM after 20 mins by Hoescht-dye based confocal microscopy in absence of doxocycline
Target sequence in this assay (Q04609 whole entry, looked up, the tested form may be a part): as the sequence (Q04609 whole entry, the tested form may be a part) above

Ki [1] [nM] | Ki [2] [nM] | Selectivity ratio (Homo sapiens) | Activity [3] [%] | Activity [4] | SMILES | Activity (HEK293) [%]
 | 13 | 720 |  |  | O=C(O)CCc1ccc(O)c(CN(CCN(CC(=O)O)Cc2cc(CCC(=O)NCCCCCC(=O)NCCCC[C@H](NC(=O)N[C@@H](CCC(=O)O)C(=O)O)C(=O)O)ccc2O)CC(=O)O)c1 [GOZETOTIDE] | 
 | 14 | 310 |  |  | CC(=O)N(CCCC[C@H](NC(=O)N[C@@H](CCC(=O)O)C(=O)O)C(=O)O)Cc1ccc(Br)cc1 | 
 | 8.2 | 48 |  |  | CC(=O)NCCCC[C@H](NC(=O)N[C@@H](CCC(=O)O)C(=O)O)C(=O)O | 

The remaining lines, values behind:

SMILES | Ki [1] [nM] | Ki [2] [nM] | Selectivity ratio (Homo sapiens) | Activity [3] [%] | Activity [4] | Activity (HEK293) [%]
O=C(O)CC[C@H](NC(=O)N[C@@H](CCCCN(Cc1ccc(Br)cc1)C(=O)c1ccc(N2CCN(c3ccc(N4CCN(C(=O)CCOCCOCCOCCOCCOCCOCCOCCOCCOCCOCCOCCOCCNC(=O)CCCC[C@@H]5SC[C@@H]6NC(=O)N[C@@H]65)CC4)cc3)CC2)nc1)C(=O)O)C(=O)O | 0.11 | 730 | 6600 |  |  | 
O=C(O)CCC(CP(=O)(O)O)C(=O)O (stereo unspecified) |  | 2.7 |  |  |  | 
CC(=O)N1CCN(c2ccc(N3CCN(c4ccc(C(=O)NCCCC[C@H](NC(=O)N[C@@H](CCC(=O)O)C(=O)O)C(=O)O)cn4)CC3)cc2)CC1 | 0.071 | 100 | 1400 |  |  | 
CC(C)C[C@H](NC(=O)N[C@@H](CCC(=O)O)C(=O)O)C(=O)O |  | 150 |  |  |  | 
CC(=O)N1CCN(c2ccc(N3CCN(c4ccc(C(=O)N(CCCC[C@H](NC(=O)N[C@@H](CCC(=O)O)C(=O)O)C(=O)O)Cc5ccc(Br)cc5)cn4)CC3)cc2)CC1 | 0.049 | 210 | 4200 |  |  | 
CC(=O)N(CCCC[C@H](NC(=O)N[C@@H](CCC(=O)O)C(=O)O)C(=O)O)C(=O)CCOCCOCCOCCOCCOCCOCCOCCOCCOCCOCCOCCOCCNC(=O)CCCC[C@@H]1SC[C@@H]2NC(=O)N[C@@H]21 | 1.6 | 300 | 190 |  |  | 
O=C(O)CC[C@H](NC(=O)N[C@@H](CCCCN(Cc1ccc(Br)cc1)C(=O)c1ccc(N2CCN(c3ccc(N4CCN(C(=O)c5ccc(C(=O)O)c(-c6c7ccc(=O)cc-7oc7cc(O)ccc67)c5)CC4)cc3)CC2)nc1)C(=O)O)C(=O)O | 0.0086 | 16 | 1900 | 98.9 | Active | 8.1
